# Assay results published in ChEMBL document CHEMBL1125085, “Synthesis and anticonvulsant activity of some new 2-substituted 3-aryl-4(3H)-quinazolinones” (J Med Chem, 1990).
# “And” between values parts separate entries of the source, which are not always exact repeats. Identical values can stand only once.
# Columns and labels:
# Mus musculus [1] = assay: Subcutaneous metrazole (scMet) test was conducted and median effective dose was determined at the time of peak anticonvulsant and sedative effect; assay type: organism-based; details: in vivo
# In short: (§1)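 Pentylenetetrazol (85 mg/kg in mice, 70 mg/kg in rats) was given subcutaneously in the posterior midline as a 0.5% solution. Compounds were in 30% PEG 400, dosed ip in male Carworth Farms no. 1 mice, or orally in mice and Sprague-Dawley rats. ED50 was read at time of peak effect, using groups of 8–16 animals and ≥3 doses giving 10–90% protection. Probit analysis gave 95% confidence intervals.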
# [2] = (§2) Median toxic dose was measured at time of peak neurologic deficit
# In short: (§3)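 Mice dosed ip in 30% PEG 400. Minimal neurotoxicity was scored by rotorod at the time of peak neurologic deficit. Groups of 8–16 mice were used, with at least three points in the 10–90% range, and TD50 with 95% confidence interval was derived by probit analysis.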
# Mus musculus [3] = species: Mus musculus; assay: (§4) Time taken to reach peak activity was reported.; assay type: functional
# [4] = Protective index is the ratio of TD50 and ED50 values obtained in the maximal electroshock seizure (MES) test.; assay type: functional
# In short: (§5)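 Protective index = TD50/ED50. Both values are medians from groups of 8–16 animals per dose, with at least three points in the 10–90% effect range, fitted by probit analysis. Each was taken at its own time of peak effect: seizure protection for ED50, neurologic deficit for TD50.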
# Mus musculus [5] = assay: (§6) MES test was performed after Injecting intraperitoneally at the time of peak anticonvulsant effect in phase II test; assay type: functional; details: ip
# In short: (§7)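 Phase II testing in male Carworth Farms no. 1 mice, ip dosing in 30% PEG 400 (0.01 mL/g). Groups of 8–16 mice received a range of doses, giving at least three points in 10–90% protection. ED50 with 95% confidence interval was fitted by probit analysis at the time of peak effect. scMet used pentylenetetrazol 85 mg/kg sc.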
# Mus musculus [6] = assay: (§8) Subcutaneous metrazole (scMet) test was conducted after Injecting intraperitoneally at the time of peak anticonvulsant in phase II test; assay type: functional; in short: as §7
# Mus musculus [7] = species: Mus musculus; assay: (§9) Median toxic dose was measured at time of peak neurologic deficit.; assay type: functional; in short: as §3
# Mus musculus [8] = species: Mus musculus; assay: (§10) Time taken to reach peak toxicity was reported.; assay type: organism-based; details: in vivo
# [9] = Protective index is the ratio of TD50 and ED50 values obtained in the subcutaneous metrazole (scMet) test.; assay type: functional; in short: as §5
# Mus musculus [10] = assay: as §8; assay type: ADME, organism-based; details: ip; in short: as §7
# Mus musculus [11] = species: Mus musculus; assay: Anticonvulsant activity was determined by injecting perorally in mice. MES test was performed; assay type: functional
# In short: (§11)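 Oral dosing in mice, test solutions in 30% polyethylene glycol 400, 0.01 mL/g body weight. Groups of 8–16 mice received a range of doses until at least three points fell within 10–90% seizure protection.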
# Mus musculus [12] = species: Mus musculus; assay: Anticonvulsant activity was determined by injecting perorally in mice. Time taken to reach peak activity was reported.; assay type: functional
# In short: (§12)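 Time of peak effect, in hours, was found separately for anticonvulsant activity and for neurotoxicity. ED50 and TD50 were then determined at those times.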
# Rattus norvegicus [13] = species: Rattus norvegicus; assay: Anticonvulsant activity was determined by injecting perorally in rats. MES test was performed; assay type: functional
# Rattus norvegicus [14] = species: Rattus norvegicus; assay: Anticonvulsant activity was determined by injecting perorally in rats. Time taken to reach peak activity was reported.; assay type: functional; in short: as §12
# [15] = Dose Injected intraperitoneally that causes death 50% of the mice within 24 hr was reported as lethal dose 50 (LD50).; assay type: organism-based; details: mouse, in vivo, ip
# [16] = Neurotoxicity was determined by injecting perorally in rats; assay type: toxicity, organism-based; details: rat, in vivo, po
# In short: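 Rats dosed orally in 30% PEG 400. Neurotoxicity was assessed by positional sense and gait-and-stance tests at the time of peak deficit. TD50 with 95% confidence interval was derived by probit analysis from at least three dose points in the 10–90% range.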
# Mus musculus [17] = species: Mus musculus; assay: Anticonvulsant activity was determined by injecting perorally in mice.(scMet) test was conducted; assay type: functional; in short: as §11
# Mus musculus [18] = assay: Dose Injected intraperitoneally that causes loss of righting reflex in mice was reported as hypnotic dose (HD).; assay type: functional
# In short: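 Mice dosed ip after a toxicity profile at TD50, 2× and 4× TD50, observed from 10 min to 24 h. HD50 is the dose causing loss of righting reflex in 50% of mice, with groups of eight mice scored at several times up to 24 h.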
# [19] = as §9; assay type: organism-based; details: mouse, in vivo; in short: as §3
# Mus musculus [20] = species: Mus musculus; assay: Anticonvulsant activity was determined by injecting perorally in mice. Time taken to reach peak toxicity was reported.; assay type: functional; in short: as §12
# Rattus norvegicus [21] = species: Rattus norvegicus; assay: Anticonvulsant activity was determined by injecting perorally in rats. Time taken to reach peak toxicity was reported.; assay type: organism-based; details: in vivo, po; in short: as §12
# [22] = as §10
# [23] = as §4; assay type: functional
# Rattus norvegicus [24] = species: Rattus norvegicus; assay: Anticonvulsant activity was determined by injecting perorally in rats. (scMet) test was conducted; assay type: functional
# Mus musculus [25] = assay: as §6; assay type: ADME, organism-based; details: ip; in short: as §7
# [26] = Protective index is the ratio of TD50 and ED50 values obtained in the subcutaneous metrazole (scMet) test in phase II test; assay type: functional; in short: as §5
# [27] = Dose Injected intraperitoneally that causes death 50% of the mice within 24 hr was reported as lethal dose 50. No deaths among eight test animals at 4000 mg/kg after 24 hr in phase III test; assay type: organism-based; design: dose 4000 mg/kg, route intraperitoneal; details: mouse, in vivo, ip
# [28] = Anticonvulsant activity was determined by injecting perorally in rats. Protective index is the ratio of TD50 and ED50 values obtained in the subcutaneous metrazole (scMet) test; assay type: functional; in short: as §5
# [29] = Anticonvulsant activity was determined by injecting perorally in mice. Protective index is the ratio of TD50 and ED50 values obtained in the maximal electroshock seizure (MES) test.; assay type: functional; in short: as §5
# [30] = Time taken to reach peak toxicity was reported in phase II test
# In short: (§13)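 Male Carworth Farms no. 1 mice dosed ip in 30% polyethylene glycol 400 (0.01 mL/g). Seizure protection was tested by MES and by sc pentylenetetrazol (85 mg/kg, 0.5% solution, posterior midline); neurotoxicity was tested on the rotorod. Time of peak effect is given in hours. ED50 and TD50 were determined at that time in groups of 8–16 mice.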
# [31] = Median toxic dose was measured at time of peak neurologic deficit in phase II test; assay type: organism-based; details: mouse, in vivo; in short: as §3
# [32] = Neurotoxicity was determined by injecting perorally in mice. Median toxic dose was measured; assay type: toxicity, organism-based; details: mouse, in vivo, po
# In short: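 Mice dosed orally in 30% PEG 400. Neurotoxicity was scored by rotorod at the time of peak neurologic deficit. Groups of 8–16 mice were used, with at least three points in the 10–90% range, and TD50 with 95% confidence interval was derived by probit analysis.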
# [33] = Anticonvulsant activity was determined by injecting perorally in mice. Protective index is the ratio of TD50 and ED50 values obtained in the subcutaneous metrazole (scMet) test; assay type: functional; in short: as §5
# [34] = Anticonvulsant activity was determined by injecting perorally in rats. Protective index is the ratio of TD50 and ED50 values obtained in the maximal electroshock seizure (MES) test.; assay type: functional; in short: as §5
# [35] = Time taken to reach peak activity was reported in phase II test; assay type: functional; in short: as §13
# Mus musculus [36] = species: Mus musculus; assay: Anticonvulsant activity was determined by injecting perorally in mice. Maximal electroshock seizure test was performed; assay type: functional; in short: as §11
# Mus musculus [37] = species: Mus musculus; assay: Anticonvulsant activity was determined by injecting perorally in mice. Time taken to reach peak activity was reported; assay type: functional; in short: as §12
# Rattus norvegicus [38] = species: Rattus norvegicus; assay: Anticonvulsant activity was determined by injecting perorally in rats. Time taken to reach peak toxicity was reported; assay type: organism-based; details: in vivo, po; in short: as §12
# Mus musculus [39] = species: Mus musculus; assay: Anticonvulsant activity was determined by injecting perorally in mice. Time taken to reach peak toxicity was reported; assay type: organism-based; details: in vivo, po; in short: as §12
# Rattus norvegicus [40] = species: Rattus norvegicus; assay: Anticonvulsant activity was determined by injecting perorally in rats. Time taken to reach peak activity was reported; assay type: functional; in short: as §12
# [41] = Protective index is the ratio of TD50 and ED50 values obtained in the maximal electroshock seizure (MES) test in phase II test; assay type: functional; in short: as §5
# Mus musculus [42] = assay: (§14) Subcutaneous metrazole (scMet) test was conducted and median effective dose was determined at the time of peak anticonvulsant and sedative effect.; assay type: functional; details: sc; in short: as §1
# Mus musculus [43] = assay: as §14; assay type: organism-based; details: in vivo; in short: as §1
# Mus musculus [44] = species: Mus musculus; assay: Time taken to reach peak activity was reported; assay type: functional; in short: as §12
# [45] = as §2; assay type: organism-based; details: mouse, in vivo; in short: as §3
# Mus musculus [46] = assay: Rotarod test was used to evaluate neurotoxicity in mice. Toxicity values are reported after 0.5 hr at 300 mg/kg; Toxic; assay type: organism-based; design: dose 300 mg/kg; details: in vivo
# Mus musculus [47] = assay: Rotarod test was used to evaluate neurotoxicity in mice. Toxicity values are reported after 4.0 hr toxicity at 300 mg/kg; toxic; assay type: organism-based; design: dose 300 mg/kg; details: in vivo
smiles,measurement,setting,value
Cc1ccccc1-n1c(C)nc2ccccc2c1=O [METHAQUALONE],ED50,Mus musculus [1],33.5 mg/kg
same,TD50,[2],55 mg/kg
O=C(Cc1nc2ccccc2c(=O)n1-c1ccccc1F)c1ccncc1,TPE,Mus musculus [3],2 h
same,PI,[4],4.2
same,ED50,Mus musculus [5],196 mg/kg
same,ED50,Mus musculus [6],50 mg/kg
same,TD50,Mus musculus [7],832 mg/kg
same,TPE,Mus musculus [8],1 h
same,PI,[9],16.6
O=C(Cc1nc2ccccc2c(=O)n1-c1ccccc1Cl)c1ccncc1,ED50,Mus musculus [10],14.5 mg/kg
same,ED50,Mus musculus [11],14.1 mg/kg
same,PI,[4],1.3 (2×) and 2
same,TPE,Mus musculus [12],1
same,ED50,Rattus norvegicus [13],1.44 mg/kg
same,TPE,Rattus norvegicus [14],4 h
same,LD50 at 24 h,[15],> 3000 mg/kg
same,TD50,[16],2.91 mg/kg
same,ED50,Mus musculus [17],2.53 mg/kg
same,HD50,Mus musculus [18],1181 mg/kg
same,TD50,[19],262 mg/kg
same,TPE,Mus musculus [20],0.5
same,TPE,Rattus norvegicus [21],4 h
same,TPE,[22],2.5 h
same,TPE,[23],2.5 h
same,ED50,Rattus norvegicus [24],3.09 mg/kg
same,ED50,Mus musculus [25],196 mg/kg
Cc1ccccc1-n1c(CC(=O)c2ccncc2)nc2ccccc2c1=O,PI,[26],5.6
same,LD50 at 24 h,[27],> 4000 mg/kg
same,PI,[28],1.1
same,PI,[29],2.5
same,TPE,[30],2 h
same,ED50,Mus musculus [5],148 mg/kg
same,ED50,Rattus norvegicus [13],1.73 mg/kg
same,TD50,[31],561 mg/kg
same,TD50,[16],2.89 mg/kg
same,ED50,Mus musculus [17],15 mg/kg
same,TD50,[32],67.6 mg/kg
same,PI,[33],4.5
same,PI,[34],1.7
same,ED50,Mus musculus [6],100 mg/kg
same,TPE,[35],2 h
same,ED50,Mus musculus [36],27.1 mg/kg
same,TPE,Mus musculus [37],2 h
same,TPE,Rattus norvegicus [38],4 h
same,TPE,Mus musculus [39],0.5 h
same,TPE,Rattus norvegicus [40],4 h
same,PI,[41],3.8
same,ED50,Rattus norvegicus [24],2.57 mg/kg
CCC1(c2ccccc2)C(=O)NC(=O)NC1=O [PHENOBARBITAL],ED50,Mus musculus [42],13.2 mg/kg
CCC1(C)CC(=O)NC1=O (stereo not drawn) [ETHOSUXIMIDE],ED50,Mus musculus [43],130.4 mg/kg
O=C(Cc1nc2ccccc2c(=O)n1-c1ccccc1Br)c1ccncc1,PI,[4],> 14.7
same,TPE,Mus musculus [44],1 h
same,TD50,[45],> 2000 mg/kg
same,ED50,Mus musculus [5],136 mg/kg
same,Activity,Mus musculus [46],Toxic
same,ED50,Mus musculus [6],19 mg/kg
same,Activity,Mus musculus [47],Toxic
same,PI,[9],>105
